Results as given in ChEMBL document CHEMBL1155977, “Design and one-pot synthesis of alpha-aminophosphonates and bis(alpha-aminophosphonates) by iron(III) chloride and cytotoxic activity” (Eur J Med Chem, 2009).
pIC50: −log10 of the molar value.

How the values were obtained:
Raji [1] = experiment: Cytotoxicity against human Raji cells assessed as growth inhibition at 100 uM after 48 hrs by MTT assay; type: functional
Procedure, shortened: (§1)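 Jurkat and Raji cells in RPMI 1640 with 10% fetal bovine serum, plated at 10⁴ cells/well. Compounds in DMSO diluted into medium, tested at 0.1–100. Exposure 48 h at 37 °C, 5% CO₂. Doxorubicin positive control; 0.6% DMSO negative control. MTT added for a further 4 h; formazan dissolved in 2-propanol/DMSO/HCl (30:20:2); A570. Inhibition percentage taken at the top concentration.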

Jurkat [2] = experiment: Cytotoxicity against human Jurkat cells assessed as growth inhibition at 100 uM after 48 hrs by MTT assay; type: functional; procedure, shortened: as §1
MCF7 [3] = experiment: Cytotoxicity against human MCF7 cells assessed as growth inhibition at 100 uM after 72 hrs by MTT assay; type: functional; conditions: MCF7, 72 h
Procedure, shortened: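 MCF-7 cells in RPMI 1640 with 10% fetal bovine serum, plated at 10⁴ cells/well. Compounds in DMSO diluted into medium at 0.1–100 and incubated 72 h at 37 °C, 5% CO₂. Doxorubicin served as positive control and 0.6% DMSO as negative control. MTT for 4 h; formazan dissolved in 2-propanol/DMSO/HCl (30:20:2); read at 570 nm. Inhibition percentage at the highest concentration.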

Raji [4] = experiment: Cytotoxicity against human Raji cells after 48 hrs by MTT assay; type: functional, cell-based
Procedure, shortened: (§2)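 Cells were grown in RPMI 1640 with 10% fetal bovine serum and plated at 10⁴ cells/well. Compounds were dissolved in DMSO, diluted in medium, and tested at 0.1, 1, 10, 25, 50, 75 and 100. Incubation was at 37 °C in 5% CO₂ for 48 h (Jurkat, Raji) or 72 h (MCF-7). Controls were doxorubicin (positive) and 0.6% DMSO (negative). MTT was added for a further 4 h, formazan was dissolved in 2-propanol/DMSO/HCl (30:20:2), and absorbance was read at 570 nm.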

MCF7 [5] = experiment: Cytotoxicity against human MCF7 cells after 72 hrs by MTT assay; type: functional, cell-based; conditions: MCF7, 72 h; procedure, shortened: as §2
Jurkat [6] = experiment: Cytotoxicity against human Jurkat cells after 48 hrs by MTT assay; type: functional, cell-based; procedure, shortened: as §2

SMILES | inhibition at 100 µM (Raji [1]) | inhibition at 100 µM (Jurkat [2]) | inhibition at 100 µM (MCF7 [3]) | pIC50 (Raji [4]) | pIC50 (MCF7 [5]) | pIC50 (Jurkat [6])
CCOP(=O)(OCC)C(Nc1ccc(Cc2ccc(NC(c3cc(OC)c(OC)c(OC)c3)P(=O)(OCC)OCC)cc2)cc1)c1cc(OC)c(OC)c(OC)c1 (stereo not given) | 0% | 20.1% | 3.5% |  |  | 
CCOP(=O)(OCC)C(Nc1ccc(Cc2ccc(NC(c3ccc(N(C)C)cc3)P(=O)(OCC)OCC)cc2)cc1)c1ccc(N(C)C)cc1 (stereo not given) | 0.78% | 17.8% | 12.7% |  |  | 
CCOP(=O)(OCC)C(Nc1ccc(S(=O)(=O)c2ccc(NC(c3ccc(O)c(OC)c3)P(=O)(OCC)OCC)cc2)cc1)c1ccc(O)c(OC)c1 (stereo not given) | 0% | 15.6% | 16.6% |  |  | 
CCOP(=O)(OCC)C(Nc1ccc(Cc2ccc(NC(c3ccccc3)P(=O)(OCC)OCC)cc2)cc1)c1ccccc1 (stereo not given) | 6.41% | 28% | 13.9% |  |  | 
CCOP(=O)(OCC)C(Nc1nc2[nH]cnc2c(=O)[nH]1)c1ccc(C(Nc2nc3[nH]cnc3c(=O)[nH]2)P(=O)(OCC)OCC)cc1 (stereo not given) | 64.8% | 0% | 12.7% |  |  | 
CCOP(=O)(OCC)C(Nc1ccc(C(=O)c2ccc(NC(c3ccccc3)P(=O)(OCC)OCC)cc2)cc1)c1ccccc1 (stereo not given) | 0% | 15.8% | 10.2% |  |  | 
CCOP(=O)(OCC)C(Nc1ccc(Oc2ccc(NC(c3ccccc3)P(=O)(OCC)OCC)cc2)cc1)c1ccccc1 (stereo not given) | 0% | 6.84% | 0% |  |  | 
CCOP(=O)(OCC)C(Nc1ccc(Cc2ccc(NC(c3ccc(O)c(OC)c3)P(=O)(OCC)OCC)cc2)cc1)c1ccc(O)c(OC)c1 (stereo not given) | 56.2% | 40.1% | 29.1% | 4.23 |  | 
CCOP(=O)(OCC)C(Nc1ccc(Cc2ccc(NC(c3ccc([N+](=O)[O-])cc3)P(=O)(OCC)OCC)cc2)cc1)c1ccc([N+](=O)[O-])cc1 (stereo not given) | 0% | 10.7% | 12.2% |  |  | 
CCOP(=O)(OCC)C(NCCc1c[nH]c2ccccc12)c1ccc(C(NCCc2c[nH]c3ccccc23)P(=O)(OCC)OCC)cc1 (stereo not given) | 64.8% | 68.4% | 54.2% | 4.34 | 4.17 | 4.61
CCOP(=O)(OCC)C(Nc1ccccc1)c1ccc(C(Nc2ccccc2)P(=O)(OCC)OCC)cc1 (stereo not given) | 27.2% | 36.8% | 25.4% |  |  | 
COc1cccc2c1C(=O)c1c(O)c3c(c(O)c1C2=O)C[C@@](O)(C(=O)CO)C[C@@H]3O[C@H]1C[C@H](N)[C@H](O)[C@H](C)O1 [DOXORUBICIN] | 66.7% | 82.3% | 65.5% |  |  | 
